In ChEMBL document CHEMBL5104098, “Exploring the structure-activity relationship of benzylidene-2,3-dihydro-1H-inden-1-one compared to benzofuran-3(2H)-one derivatives as inhibitors of tau amyloid fibers” (Eur J Med Chem, 2022):
Activity calls are given as the source filed them. No cut-off for these calls is given here.

What was measured:
[1] = Inhibition of synthetic AcPHF6 peptide aggregation in pH 7.4 phosphate buffer assessed as reduction in fluorescence intensity at 10 uM and measured every minute over 2 hrs by ThT fluorescence assay relative to control
How it was run: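 Fluorescence read every minute for 2 h, ex 440/em 480 nm. Intrinsic compound fluorescence corrected with peptide-free blank wells. Hexaplicate; % inhibition versus peptide-only control.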

[2] = Displacement of ThT from AcPHF6 in pH 7.4 phosphate buffer assessed as reduction in fluorescence intensity relative to control; conditions: dose 10.0 µM
How it was run: (§1)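 Preformed AcPHF6 fibers (1 mM peptide left 24 h in deionised water) added to give 100 μM fibers with 10 μM ThT in 50 mM phosphate buffer pH 7.4, ≤0.5% DMSO; compound 10 μM (1:1 with ThT). Emission spectra recorded shortly after fiber addition, excitation 440 nm; % decrease calculated from emission intensity at 480 nm.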

[3] = Displacement of ThT from AcPHF6 in pH 7.4 phosphate buffer at 1:1 compound:ThT ratio; how it was run: as §1
[4] = Inhibition of synthetic AcPHF6 peptide aggregation in pH 7.4 phosphate buffer assessed as reduction in beta sheet formation at 100 uM incubated for 2 hrs by circular dichroism spectroscopy
How it was run: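 CD samples: 100 μM AcPHF6 in 50 mM phosphate buffer, compound with <0.2% DMSO, 1 mm quartz cell. Spectra taken after 2 h at room temperature, 260–190 nm, 1 nm resolution, 1 s per point, 10 nm bandwidth. Compound level is printed as 10 μM in methods and 100 μM in legend.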

[5] = Inhibition of synthetic AcPHF6 peptide aggregation in pH 7.4 phosphate buffer assessed as reduction in beta sheet fibrillation at 100 uM incubated for 24 hrs by atomic force microscopy analysis
How it was run: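 AFM imaging of samples taken from the CD preparations after 24 h fibrillation at room temperature; 100 μM AcPHF6 alone or with compound at 100 μM.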

| Compound | inhibition [1] [%] | inhibition [2] [%] | inhibition [3] | inhibition [4] | inhibition [5] |
| --- | --- | --- | --- | --- | --- |
| O=C1/C(=C/c2ccc(O)c(O)c2)Oc2cc(O)cc(O)c21 | 93 | 85 | Active | – | – |
| O=C1/C(=C/c2cc(O)c(O)c(O)c2)Cc2ccccc21 | 71 | 42 | Active | Active | Active |
| COc1cccc(/C=C2\Oc3c(OC)cccc3C2=O)c1 | 69 | 45 | Active | – | – |
| O=C1/C(=C/c2cc(O)c(O)c(O)c2)Oc2c(O)cccc21 | 91 | 88 | Active | – | – |
| O=C1/C(=C/c2ccc(O)cc2O)Cc2cc(O)cc(O)c21 | 72 | 76 | Active | – | – |
| O=C1/C(=C/c2cc(O)c(O)c(O)c2)Cc2c(O)cccc21 | 83 | 78 | Active | Active | – |
| O=C1/C(=C/c2ccc(O)c(O)c2)Cc2cc(O)cc(O)c21 | 78 | 65 | Active | – | – |
| O=C1/C(=C/c2cc(O)c(O)c(O)c2)Oc2cc(O)cc(O)c21 | 99 | 94 | Active | – | – |
| O=C1/C(=C/c2cc(O)c(O)c(O)c2)Cc2cc(O)cc(O)c21 | 87 | 90 | Active | Active | – |
| O=C1/C(=C/c2ccc(O)cc2O)Oc2cc(O)cc(O)c21 | 94 | 89 | Active | – | – |
| O=C1/C(=C/c2cc(O)c(O)c(O)c2)Oc2ccccc21 | 68 | 70 | Active | – | – |
